Assay results from ChEMBL document CHEMBL4321823, “Benzyl Phenylsemicarbazides: A Chemistry-Driven Approach Leading to G Protein-Biased Dopamine D4 Receptor Agonists with High Subtype Selectivity” (J Med Chem, 2019).
Activity calls are given as the source filed them. The rule behind the calls is not given here.

Tests used:
[1] = target: T1, Muscarinic acetylcholine receptor M2 (Homo sapiens, UniProt P08172); assay: Displacement of [3H] NMS from muscarinic M2 receptor (unknown origin)
T1 sequence (P08172 whole entry): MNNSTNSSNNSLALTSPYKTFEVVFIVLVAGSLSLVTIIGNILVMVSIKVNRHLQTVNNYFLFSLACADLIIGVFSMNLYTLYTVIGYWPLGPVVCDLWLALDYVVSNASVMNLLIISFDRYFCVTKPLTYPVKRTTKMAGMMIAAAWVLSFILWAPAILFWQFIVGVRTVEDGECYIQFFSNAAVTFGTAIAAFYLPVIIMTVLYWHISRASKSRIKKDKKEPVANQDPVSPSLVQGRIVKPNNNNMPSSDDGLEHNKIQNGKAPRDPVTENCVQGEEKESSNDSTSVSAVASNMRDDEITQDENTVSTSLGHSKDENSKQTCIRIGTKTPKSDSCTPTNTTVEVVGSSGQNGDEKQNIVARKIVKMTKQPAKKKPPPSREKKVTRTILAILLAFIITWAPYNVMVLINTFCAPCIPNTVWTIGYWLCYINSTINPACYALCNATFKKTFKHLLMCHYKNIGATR
Outline: (§1)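 Radioligand competition binding; Ki given as mean ± SD from two individual experiments, each run in triplicate.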

Mu-type opioid receptor = Mu-type opioid receptor (Homo sapiens, UniProt P35372); assay: Displacement of [3H] diprenorphine from mu opioid receptor (unknown origin); outline: as §1
Mu-type opioid receptor, sequence (P35372 whole entry): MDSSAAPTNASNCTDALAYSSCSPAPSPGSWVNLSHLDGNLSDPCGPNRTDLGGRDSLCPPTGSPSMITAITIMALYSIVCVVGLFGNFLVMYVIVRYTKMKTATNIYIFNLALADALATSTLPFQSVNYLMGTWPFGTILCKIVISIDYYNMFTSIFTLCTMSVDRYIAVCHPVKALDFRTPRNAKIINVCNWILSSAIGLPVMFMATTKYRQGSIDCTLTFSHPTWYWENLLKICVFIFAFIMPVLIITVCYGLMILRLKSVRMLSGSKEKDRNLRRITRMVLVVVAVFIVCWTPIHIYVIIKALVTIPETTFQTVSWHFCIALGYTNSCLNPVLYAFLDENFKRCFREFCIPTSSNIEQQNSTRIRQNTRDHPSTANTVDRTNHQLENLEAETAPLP

Homo sapiens [2] = species on record: Homo sapiens; assay: Selectivity index, ratio of Ki for displacement of [3H] Spiperone from human D2S receptor expressed in CHO cells to Ki for displacement of [3H] Spiperone from human D4.4 receptor expressed in CHO cells; format: cell-based
Outline: (§2)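 Competition binding against [3H]spiperone on membranes of CHO cells stably expressing cloned human D2L, D2S, D3 or D4.4 receptors. Ki from monophasic curve fits; mean ± SEM of three to seven experiments, each in triplicate. Selectivity calculated as Ki(D2L, D2S or D3) divided by Ki(D4.4).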

[3] = target: T2, 5-hydroxytryptamine receptor 1A (Homo sapiens, UniProt P08908); assay: Displacement of [3H] WAY100635 from 5HT1A receptor (unknown origin); outline: as §1
T2 sequence (P08908 whole entry): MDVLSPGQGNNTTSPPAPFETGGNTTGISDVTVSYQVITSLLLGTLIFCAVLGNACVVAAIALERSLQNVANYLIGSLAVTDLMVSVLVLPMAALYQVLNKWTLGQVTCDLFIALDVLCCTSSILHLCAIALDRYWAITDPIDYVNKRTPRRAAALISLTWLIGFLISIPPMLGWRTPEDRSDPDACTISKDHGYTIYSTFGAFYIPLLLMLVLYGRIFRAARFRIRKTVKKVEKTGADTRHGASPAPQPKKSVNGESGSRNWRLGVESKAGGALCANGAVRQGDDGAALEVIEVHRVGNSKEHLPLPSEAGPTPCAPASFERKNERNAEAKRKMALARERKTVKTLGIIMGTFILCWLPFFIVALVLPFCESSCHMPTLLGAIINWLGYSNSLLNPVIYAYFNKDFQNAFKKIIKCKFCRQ

[4] = target: T3, Alpha-1A adrenergic receptor (Homo sapiens) (UniProt P35348); assay: Antagonist activity at human alpha1A adrenergic receptor expressed in HEK293T cells assessed as accumulation of inositol monophosphate using d2-labelled IP1 conjugate incubated for 60 mins by HTRF assay; format: functional, cell-based
T3 sequence (whole entry): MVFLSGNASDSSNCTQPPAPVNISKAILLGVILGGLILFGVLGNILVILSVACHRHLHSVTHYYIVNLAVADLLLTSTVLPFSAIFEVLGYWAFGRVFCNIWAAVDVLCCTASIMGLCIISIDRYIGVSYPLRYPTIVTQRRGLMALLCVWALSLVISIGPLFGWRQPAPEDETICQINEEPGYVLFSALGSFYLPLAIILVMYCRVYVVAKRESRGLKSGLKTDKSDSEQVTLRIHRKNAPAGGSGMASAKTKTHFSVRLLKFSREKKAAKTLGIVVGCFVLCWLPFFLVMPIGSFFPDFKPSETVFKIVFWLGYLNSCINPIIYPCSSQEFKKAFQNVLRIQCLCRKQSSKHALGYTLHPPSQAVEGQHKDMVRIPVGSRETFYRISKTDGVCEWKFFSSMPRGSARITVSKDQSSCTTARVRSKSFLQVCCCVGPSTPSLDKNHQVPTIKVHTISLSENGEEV

D(4) dopamine receptor [5] = target: T4, D(4) dopamine receptor (Homo sapiens, UniProt P21917); assay: Antagonist activity at […] D4 receptor (unknown origin) expressed in HEK293 cells co-expressing beta-arrestin2 assessed as inhibition of quinpirole-induced beta-arrestin2 recruitment preincubated for 30 mins followed by quinpirole addition and further incubated for 6 hrs by Path-Hunter assay; format: cell-based
T4 sequence (P21917 whole entry): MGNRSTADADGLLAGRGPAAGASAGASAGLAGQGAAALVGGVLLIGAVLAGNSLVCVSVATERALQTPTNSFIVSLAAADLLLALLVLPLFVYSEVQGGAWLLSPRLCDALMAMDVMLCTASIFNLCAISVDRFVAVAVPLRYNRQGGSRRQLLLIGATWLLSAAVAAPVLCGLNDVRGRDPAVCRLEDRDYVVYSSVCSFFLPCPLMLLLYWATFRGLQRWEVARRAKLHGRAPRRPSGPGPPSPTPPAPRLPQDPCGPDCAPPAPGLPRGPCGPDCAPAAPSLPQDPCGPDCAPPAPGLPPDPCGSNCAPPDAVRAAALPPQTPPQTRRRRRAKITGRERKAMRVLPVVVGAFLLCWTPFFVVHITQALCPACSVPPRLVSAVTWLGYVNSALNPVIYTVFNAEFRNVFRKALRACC

Homo sapiens [6] = species on record: Homo sapiens; assay: Selectivity index, ratio of Ki for displacement of [3H] Spiperone from human D2L receptor expressed in CHO cells to Ki for displacement of [3H] Spiperone from human D4.4 receptor expressed in CHO cells; format: cell-based; outline: as §2
[7] = target: 5-hydroxytryptamine receptor 2A (Homo sapiens, UniProt P28223); assay: Displacement of [3H] Ketanserin from 5HT2A receptor (unknown origin)
5-hydroxytryptamine receptor 2A, sequence (P28223 whole entry): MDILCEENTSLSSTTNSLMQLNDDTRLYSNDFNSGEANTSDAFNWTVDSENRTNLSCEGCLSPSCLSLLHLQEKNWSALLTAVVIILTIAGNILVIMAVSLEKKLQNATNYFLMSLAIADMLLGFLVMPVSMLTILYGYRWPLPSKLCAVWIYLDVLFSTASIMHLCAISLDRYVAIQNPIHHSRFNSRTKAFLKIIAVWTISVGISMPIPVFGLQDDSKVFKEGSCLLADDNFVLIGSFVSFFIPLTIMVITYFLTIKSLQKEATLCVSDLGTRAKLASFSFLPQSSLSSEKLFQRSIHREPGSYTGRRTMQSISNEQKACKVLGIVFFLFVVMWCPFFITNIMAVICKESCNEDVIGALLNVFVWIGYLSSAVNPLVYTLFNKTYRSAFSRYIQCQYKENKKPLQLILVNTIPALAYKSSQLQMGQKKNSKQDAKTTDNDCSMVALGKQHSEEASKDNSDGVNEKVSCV

[8] = target: Kappa-type opioid receptor (Homo sapiens, UniProt P41145); assay: Displacement of [3H] diprenorphine from kappa opioid receptor (unknown origin); outline: as §1
Kappa-type opioid receptor, sequence (P41145 whole entry): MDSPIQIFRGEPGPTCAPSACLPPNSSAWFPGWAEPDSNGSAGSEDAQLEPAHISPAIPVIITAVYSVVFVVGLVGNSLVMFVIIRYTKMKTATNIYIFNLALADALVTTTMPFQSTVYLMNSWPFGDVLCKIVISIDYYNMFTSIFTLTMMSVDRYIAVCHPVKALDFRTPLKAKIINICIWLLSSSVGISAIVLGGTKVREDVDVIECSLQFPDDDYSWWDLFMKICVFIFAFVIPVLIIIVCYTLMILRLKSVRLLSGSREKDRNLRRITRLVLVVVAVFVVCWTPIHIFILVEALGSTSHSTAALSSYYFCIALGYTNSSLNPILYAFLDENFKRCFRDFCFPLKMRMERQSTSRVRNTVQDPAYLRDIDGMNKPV

D(4) dopamine receptor [9] = target: T4, D(4) dopamine receptor; assay: Agonist activity at human D4 receptor expressed in HEK293T cells co-expressing G-alphaqi assessed as accumulation of inositol monophosphate using d2-labelled IP1 conjugate incubated for 90 mins by HTRF assay; format: functional, cell-based
[10] = target: Delta-type opioid receptor (Homo sapiens, UniProt P41143); assay: Displacement of [3H] diprenorphine from delta opioid receptor (unknown origin)
Delta-type opioid receptor, sequence (P41143 whole entry): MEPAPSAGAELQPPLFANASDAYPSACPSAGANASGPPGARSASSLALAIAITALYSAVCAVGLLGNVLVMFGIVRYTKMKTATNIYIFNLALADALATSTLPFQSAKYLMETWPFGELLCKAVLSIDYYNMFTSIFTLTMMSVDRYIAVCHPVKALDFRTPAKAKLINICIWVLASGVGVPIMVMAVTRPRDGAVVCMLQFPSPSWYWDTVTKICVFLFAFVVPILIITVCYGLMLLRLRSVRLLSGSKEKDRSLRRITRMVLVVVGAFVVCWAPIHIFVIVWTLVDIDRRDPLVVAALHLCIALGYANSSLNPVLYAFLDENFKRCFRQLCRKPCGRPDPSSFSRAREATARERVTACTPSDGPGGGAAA

COc1ccccc1N1CCN(CCCNC(=O)NN(Cc2ccc(F)cc2)c2ccccc2)CC1
Ki [1]: 17 µM | Ki (Mu-type opioid receptor): 2.3 µM | Ratio Ki (Homo sapiens [2]): 200 | Ki [3]: 0.034 µM | Activity [4]: inactive | IC50 (D(4) dopamine receptor [5]): 0.62 µM | Ratio Ki (Homo sapiens [6]): 250 | Ki [7]: 0.13 µM | Ki [8]: 4.3 µM | EC50 (D(4) dopamine receptor [9]): 0.041 µM | Ki [10]: 19 µM
